This note sets out measurements from ChEMBL document CHEMBL1649510, “Nonsense and missense mutations in FCY2 and FCY1 genes are responsible for flucytosine resistance and flucytosine-fluconazole cross-resistance in clinical isolates of Candida lusitaniae” (2009).

In brackets after ≈: the same amount, converted by molar mass.

Common to all, as to assay type: functional
Assay [1] relates to Clavispora lusitaniae. Nature of the assay: Antifungal activity against Candida lusitaniae 6936 by microdilution method. Summed up:
(§1)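 CLSI broth microdilution using twofold dilutions in RPMI 1640 with about 10³ cells/ml, incubated 48 h at 35°C. Final ranges were 0.5–256 μg/ml flucytosine and 0.25–128 μg/ml fluconazole. Cross-resistance was tested with a flucytosine gradient at constant fluconazole (8 or 16 μg/ml). MIC was read by automated plate reader as the lowest concentration giving 50% growth inhibition versus the drug-free control.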

The subject of assay [2] is Clavispora lusitaniae. Nature of the assay: Antifungal activity against Candida lusitaniae CL216 by microdilution method. The procedure, abridged:
as §1

The subject of assay [3] is Clavispora lusitaniae. Nature of the assay: Antifungal activity against Candida lusitaniae CL31 by microdilution method. Summed up: as §1
(Dilution methods test growth across graded concentrations, often in twofold steps.)

The subject of assay [4] is Clavispora lusitaniae. As to the kind of experiment: Antifungal activity against Candida lusitaniae CL26 by microdilution method. Summed up:
as §1

In assay [5] the test system is Clavispora lusitaniae. Nature of the assay: Antifungal activity against Candida lusitaniae CL38-5 expressing FCY21 gene by microdilution method. The procedure, abridged: as §1
Assay [6] concerns Clavispora lusitaniae. As to the kind of experiment: Antifungal activity against Candida lusitaniae CL128 by microdilution method. The procedure, abridged: as §1
Assay [7] has as its system Clavispora lusitaniae. As to the kind of experiment: Antifungal activity against fcy1(1-119)-deficient Candida lusitaniae by microdilution method. Summed up:
as §1

The subject of assay [8] is Clavispora lusitaniae. Nature of the assay: Antifungal activity against REPF URA3 fcy1-deficient Candida lusitaniae by microdilution method. The procedure, abridged: as §1
In assay [9] the test system is Clavispora lusitaniae. Nature of the assay: Antifungal activity against Candida lusitaniae 42720 by microdilution method. The procedure, abridged: as §1
Assay [10] relates to Clavispora lusitaniae. Nature of the assay: Antifungal activity against Candida lusitaniae CL119 by microdilution method. The procedure, abridged: as §1
Assay [11] deals with Clavispora lusitaniae. As to the kind of experiment: Antifungal activity against Candida lusitaniae CL174 by microdilution method. The procedure, abridged: as §1
Assay [12] deals with Clavispora lusitaniae. As to the kind of experiment: Antifungal activity against Candida lusitaniae CL38 by microdilution method. The procedure, abridged: as §1
The subject of assay [13] is Clavispora lusitaniae. As to the kind of experiment: Antifungal activity against fcy1(1-26)-deficient Candida lusitaniae by microdilution method. Summed up:
as §1

The test system of assay [14] is Clavispora lusitaniae. Nature of the assay: Antifungal activity against Candida lusitaniae CL48 by microdilution method. Summed up: as §1
For assay [15], the system named is Clavispora lusitaniae. As to the kind of experiment: Antifungal activity against Candida lusitaniae CL32 by microdilution method. Summed up: as §1
Assay [16] concerns Clavispora lusitaniae. As to the kind of experiment: Antifungal activity against Candida lusitaniae CL42 by microdilution method. The procedure, abridged:
as §1

Assay [17] concerns Clavispora lusitaniae. As to the kind of experiment: Antifungal activity against Candida lusitaniae CL38-5 expressing FCY2 gene by microdilution method. Summed up: as §1
The subject of assay [18] is Clavispora lusitaniae. As to the kind of experiment: Antifungal activity against Candida lusitaniae CL29 by microdilution method. Summed up:
as §1

Assay [19] deals with Clavispora lusitaniae. As to the kind of experiment: Antifungal activity against Candida lusitaniae CL38-5 expressing URA3 gene by microdilution method. Summed up: as §1
In assay [20] the test system is Clavispora lusitaniae. As to the kind of experiment: Antifungal activity against fcy1-deficient Candida lusitaniae by microdilution method. Summed up: as §1

The MIC is the lowest concentration found to suppress growth. Low values mean greater potency, high ones weaker potency. Turning to `OC(Cn1cncn1)(Cn1cncn1)c1ccc(F)cc1F` [FLUCONAZOLE], the MIC against Clavispora lusitaniae [1] is 2 µg/mL (≈ 6.53 µM); against Clavispora lusitaniae [2], 1 µg/mL (≈ 3.27 µM); in the assay with Clavispora lusitaniae [3], 2 µg/mL (≈ 6.53 µM); in the assay with Clavispora lusitaniae [4], at most 0.25 µg/mL; against Clavispora lusitaniae [5], 2 µg/mL (≈ 6.53 µM); against Clavispora lusitaniae [6], 1 µg/mL (≈ 3.27 µM). The minimum inhibitory concentration (MIC) in the assay with Clavispora lusitaniae [7] was determined as 2 µg/mL (≈ 6.53 µM); against Clavispora lusitaniae [8], 2 µg/mL (≈ 6.53 µM); in the assay on Clavispora lusitaniae [9], 2 µg/mL (≈ 6.53 µM); with Clavispora lusitaniae [10], 1 µg/mL (≈ 3.27 µM); with Clavispora lusitaniae [11] it was 1 µg/mL (≈ 3.27 µM); against Clavispora lusitaniae [12], 2 µg/mL (≈ 6.53 µM). Moreover, the MIC with Clavispora lusitaniae [13] is 2 µg/mL (≈ 6.53 µM); against Clavispora lusitaniae [14], 2 µg/mL (≈ 6.53 µM); in the assay on Clavispora lusitaniae [15], at most 0.25 µg/mL; in the assay on Clavispora lusitaniae [16] it was 4 µg/mL (≈ 13.1 µM); against Clavispora lusitaniae [17], 2 µg/mL (≈ 6.53 µM); in the assay with Clavispora lusitaniae [18], 2 µg/mL (≈ 6.53 µM). In addition, the MIC in the assay on Clavispora lusitaniae [19] and against Clavispora lusitaniae [20] was 2 µg/mL (≈ 6.53 µM) each time.
With `Nc1nc(=O)[nH]cc1F` [FLUCYTOSINE], the MIC against Clavispora lusitaniae [1] is at most 0.5 µg/mL; with Clavispora lusitaniae [2], 32 µg/mL (≈ 248 µM); in the assay with Clavispora lusitaniae [3] it was 32 µg/mL (≈ 248 µM); against Clavispora lusitaniae [4], 64 µg/mL (≈ 496 µM); in the assay with Clavispora lusitaniae [5], 32 µg/mL (≈ 248 µM); against Clavispora lusitaniae [6], 32 µg/mL (≈ 248 µM). The MIC in the assay on Clavispora lusitaniae [7] was 128 µg/mL (≈ 992 µM); against Clavispora lusitaniae [8], at most 0.5 µg/mL; against Clavispora lusitaniae [9] it was at most 0.5 µg/mL; against Clavispora lusitaniae [10] it was 32 µg/mL (≈ 248 µM); against Clavispora lusitaniae [11] it was 64 µg/mL (≈ 496 µM); against Clavispora lusitaniae [12] it was 32 µg/mL (≈ 248 µM). Besides, the MIC with Clavispora lusitaniae [13] was 128 µg/mL (≈ 992 µM); with Clavispora lusitaniae [14], 32 µg/mL (≈ 248 µM); in the assay on Clavispora lusitaniae [15] it was 128 µg/mL (≈ 992 µM); with Clavispora lusitaniae [16] it was 64 µg/mL (≈ 496 µM); in the assay on Clavispora lusitaniae [17], at most 0.5 µg/mL; against Clavispora lusitaniae [18], 128 µg/mL (≈ 992 µM). The MIC was 32 µg/mL (≈ 248 µM) against Clavispora lusitaniae [19] and 128 µg/mL (≈ 992 µM) against Clavispora lusitaniae [20].
